The values that follow come from ChEMBL document CHEMBL3826950, “Design and development of new class of Mycobacterium tuberculosisl-alanine dehydrogenase inhibitors” (Bioorg Med Chem, 2016).

≈ marks a conversion by molar mass, not a printed value. Calls of active or inactive are those of the source. The rule behind the calls is not given here. A value given as a limit tells only on which side of the number the result lay.

What is called MIC is the lowest concentration that inhibits growth of the organism. A low value points to inhibition by little substance. For orientation: IC50 means the point on the concentration scale where inhibition reaches its midpoint.

Data set [1] deals with Mycobacterium tuberculosis. The data set is described as follows: Antibacterial activity against actively replicative Mycobacterium tuberculosis H37Rv measured after 7 days by MABA assay. As to conditions: 168 h. The format is functional. The method, boiled down:
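Serial two-fold dilutions in 7H9-S were tested against replicating M. tuberculosis H37Rv (ATCC 27294) at 37 °C for 7 days. Alamar blue was then added and plates were incubated overnight. MIC was the lowest concentration that prevented the blue-to-pink colour change.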
A general note: The colour change of resazurin is a common sign of viable cells or microbes.

Data set [2] is described as follows: Inhibition of Mycobacterium tuberculosis L-AlaDH assessed as NADH production by spectrophotometric method. The method, boiled down:
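Oxidative deamination of L-alanine to pyruvate was followed by NADH absorbance at 340 nm at 37 °C. Background was read from reaction mix without enzyme. Compounds were tested across a 25 to 0.5 range to derive IC50.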

Data set [3] in a line: Cytotoxicity against mouse RAW264.7 cells assessed as reduction in cell viability at 25 uM measured after 48 hrs by MTT assay. The format is cell-based. The note with it: read-out: INH. In a few lines:
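RAW 264.7 cells were grown in RPMI with 10% FBS and penicillin/streptomycin, seeded at about 5000 cells/well on poly-L-lysine, and held 24 h at 37 °C in 5% CO2. Compound exposure lasted 48 h. MTT (0.5 mg/ml) was added for 3 h and formazan was read at 595 nm.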
In general terms: Tetrazolium dyes change colour on reduction, which living cells bring about.

The subject of data set [4] is Mycobacterium tuberculosis. The data set can be described thus: Antibacterial activity against nutrient-starved dormant Mycobacterium tuberculosis H37Rv assessed in log reduction in bacterial count at 10 ug/ml measured after 7 days by MPN assay relative to control. The format is functional. In a few lines: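 H37Rv was grown in 7H9/OADC, washed, and starved in PBS in sealed bottles at 37 °C for 6 weeks. The starved culture was treated for 7 days at 37 °C, then diluted 10-fold to 10^-6 in 7H9/OADC and plated in triplicate. After 28 days at 37 °C, wells with growth were scored and MPN was calculated (n = 3).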

`Cc1cccc(C)c1NC(=O)C1CC(C(=O)Nc2c(C)cccc2C)N1NC(=O)c1ccncc1` (centres undefined) showed an MIC in data set [1] of 3.31 µM (≈ 1.56 µg/mL). Besides, the IC50 in data set [2] is 9.69 µM. Besides, the cytotoxicity at 48 h, 25 µM in data set [3] is 26.6%.

Compound `O=C(NN1C(C(=O)Nc2nc3ccccc3s2)CC1C(=O)Nc1nc2ccccc2s1)c1ccncc1` (centres undefined) yielded an MIC in data set [1] of 11.8 µM (≈ 6.25 µg/mL). Moreover, the “Log reduction in bacterial count” value in data set [4] is listed as 2. In addition, in data set [2], the IC50 was 3.83 µM. Also, the cytotoxicity at 48 h, 25 µM in data set [3] was 34.7%.

As to `O=C(NN1C(C(=O)Nc2ccc(Cl)c(Cl)c2)CC1C(=O)Nc1ccc(Cl)c(Cl)c1)c1ccncc1` (centres undefined), 1.41 µM (≈ 0.78 µg/mL) was the least that counted as inhibitory in data set [1] (MIC). In data set [2], the IC50 is 13.7 µM. In data set [3], the cytotoxicity at 48 h, 25 µM was found to be 49.5%.

As for `Cc1cccc(/C=N/NC2=Nc3[nH]c4ccc(C)cc4c3NN2)c1`, in data set [2], the IC50 came out at 18.2 µM.

`COc1c(N2C[C@@H]3CCCN[C@@H]3C2)c(F)cc2c(=O)c(C(=O)O)cn(C3CC3)c12` [MOXIFLOXACIN] registered a minimal inhibitory concentration (MIC) in data set [1] of 1.24 µM (≈ 0.498 µg/mL). Also, in data set [4], the “Log reduction in bacterial count” value came to 2.8.

In data set [1], `CO[C@H]1/C=C/O[C@@]2(C)Oc3c(C)c(O)c4c(O)c(c(/C=N/N5CCN(C)CC5)c(O)c4c3C2=O)NC(=O)/C(C)=C\C=C\[C@H](C)[C@H](O)[C@@H](C)[C@@H](O)[C@@H](C)[C@H](OC(C)=O)[C@@H]1C` [RIFAMPIN] gave an MIC of 0.15 µM (≈ 0.123 µg/mL). Besides, the “Log reduction in bacterial count” value in data set [4] stood at 2.2.

`COc1ccc(C(=O)Nc2ccccc2)cc1Nc1nc(Nc2ccccn2)nc2ncccc12`: in data set [2], the IC50 is 22.1 µM.

Turning to `O=C(NN1C(C(=O)Nc2ccccn2)CC1C(=O)Nc1ccccn1)c1ccncc1` (centres undefined), in data set [1], the lowest concentration to inhibit growth (MIC) was 3.74 µM (≈ 1.56 µg/mL). In addition, in data set [2], the 50% inhibitory concentration (IC50) was 9.47 µM. Besides, the cytotoxicity at 48 h, 25 µM in data set [3] worked out at 7.68%.

Compound `O=C(NN1C(C(=O)Nc2ccc(Cl)cc2)CC1C(=O)Nc1ccc(Cl)cc1)c1ccncc1` (centres undefined) showed an MIC in data set [1] of 51.6 µM (≈ 25 µg/mL). Moreover, in data set [2], the IC50 is 5.56 µM. Besides, the cytotoxicity at 48 h, 25 µM in data set [3] was 32.9%.

With `O=C(NN1C(C(=O)Nc2ccc(Br)cc2)CC1C(=O)Nc1ccc(Br)cc1)c1ccncc1` (centres undefined), the MIC in data set [1] amounted to 2.72 µM (≈ 1.56 µg/mL). Further, the result in data set [4] was inactive. In addition, the IC50 in data set [2] is > 25 µM. Also, in data set [3], the cytotoxicity at 48 h, 25 µM turned out to be 19.7%.

Compound `O=C(NN1C(C(=O)NCc2ccccc2)CC1C(=O)NCc1ccccc1)c1ccncc1` (centres undefined) displayed an MIC in data set [1] of 28.2 µM (≈ 12.5 µg/mL). In data set [2], the IC50 came to 10.2 µM. The cytotoxicity at 48 h, 25 µM in data set [3] came to 49.3%.

The compound `CC[C@@H](CO)NCCN[C@@H](CC)CO` [ETHAMBUTOL] registered an MIC in data set [1] of 7.64 µM (≈ 1.56 µg/mL). This counts as single-digit micromolar.

`Cc1ccc(NC(=O)C2CC(C(=O)Nc3ccc(C)cc3C)N2NC(=O)c2ccncc2)c(C)c1` (centres undefined): the MIC in data set [1] was determined as 13.3 µM (≈ 6.26 µg/mL). The half-inhibitory concentration (IC50) in data set [2] amounted to 4.38 µM. Besides, the cytotoxicity at 48 h, 25 µM in data set [3] stood at 19.3%.

`O=C(NN1C(C(=O)Nc2ccccc2)CC1C(=O)Nc1ccccc1)c1ccncc1` (centres undefined) gave an MIC in data set [1] of 15.1 µM (≈ 6.26 µg/mL). For the same compound, in data set [4], the “Log reduction in bacterial count” value stood at 1.6. Besides, in data set [2], the half-maximal inhibitory concentration (IC50) was found to be 9.22 µM. Besides, in data set [3], the cytotoxicity at 48 h, 25 µM amounted to 19.8%.

With `NNC(=O)c1ccncc1` [ISONIAZID], in data set [1], it took 0.72 µM (≈ 0.0987 µg/mL) to inhibit growth (MIC). Also, in data set [4], the “Log reduction in bacterial count” value stood at 1.5.

As for `COc1ccc(Nc2nc(Nc3ccc4c(=O)[nH][nH]c(=O)c4c3)c3cccnc3n2)cc1`, the IC50 in data set [2] was 23.3 µM.

For the compound `Cc1cccc(NC(=O)C2CC(C(=O)Nc3cccc(C)n3)N2NC(=O)c2ccncc2)n1` (centres undefined), 3.51 µM (≈ 1.56 µg/mL) was the least that counted as inhibitory in data set [1] (MIC). In addition, the half-maximal inhibitory concentration (IC50) in data set [2] amounted to 14.6 µM. For the same compound, the cytotoxicity at 48 h, 25 µM in data set [3] was 3.89%.

In the case of `O=C(NN1C(C(=O)NCCc2ccccc2)CC1C(=O)NCCc1ccccc1)c1ccncc1` (centres undefined), in data set [1], the MIC is 26.5 µM (≈ 12.5 µg/mL). Moreover, the IC50 in data set [2] came to 4.75 µM. Moreover, the cytotoxicity at 48 h, 25 µM in data set [3] is 42.3%.

In data set [1], `O=C(NN1C(C(=O)Nc2nc3ccccc3s2)CC1C(=O)Nc1nc2ccccc2s1)c1ccccc1` (centres undefined) yielded an MIC of 5.93 µM (≈ 3.13 µg/mL). The result in data set [4] was inactive. In addition, the IC50 in data set [2] was > 25 µM. Further, the cytotoxicity at 48 h, 25 µM in data set [3] worked out at 12.3%.

Turning to `Cc1ccc2[nH]c(/C(C#N)=C/c3ccc(-c4cc(C(=O)O)cc(C(=O)O)c4)o3)nc2c1`, in data set [2], the IC50 turned out to be 15.6 µM.

In data set [1], `COc1ccc(NC(=O)C2CC(C(=O)Nc3ccc(OC)cc3OC)N2NC(=O)c2ccncc2)c(OC)c1` (centres undefined) gave an MIC of 46.7 µM (≈ 25 µg/mL). Also, the IC50 in data set [2] is 11.7 µM. Moreover, the cytotoxicity at 48 h, 25 µM in data set [3] is 48.9%.
